What was measured:
HL-60 = experiment: Transglutaminase activity in HL-60 cdm-1 cells; format: functional, cell-based; details: Homo sapiens
Method in brief: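 Log-phase cells in RPMI 1640 with insulin/transferrin/selenide were pretreated with 1.25% DMSO for 18 h, then resuspended with retinoid or 0.1% ethanol control for 24 h. Lysate Tgase was measured as Ca2+-dependent [3H]putrescine conjugation to N,N-dimethylcasein.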

Mus musculus [1] = species: Mus musculus; experiment: In vitro inhibition of chondrogenesis in mouse embryo limb bud cells; format: functional, cell-based
Method in brief: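 Micromass cultures of day 11 mouse embryo forelimb bud cells (trypsin-EDTA dissociated, 200 000 cells/spot) in Eagle's MEM + 10% FBS. Retinoids 0.01 ng/mL–10 μg/mL (0.03 nM–30 μM) were added 24 h after plating, with ethanol vehicle (<1%). Cultures ended at 96 h, formalin/cetylpyridinium fixed, and cartilage nodules counted by image scan. Four replicates per concentration; IC50 from logarithmic curve fit.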

Mus musculus [2] = species: Mus musculus; experiment: Inhibition of tumor-promoter-induced ornithine decarboxylase in TPA-treated female hairless mice; format: functional
Method in brief: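 Retinoids were applied dorsally in 100 μL acetone 1 h before TPA (40 nmol/mouse in acetone). Mice were killed 4 h later, epidermis scraped after 55 °C for 30 s, and homogenate supernatant assayed for ODC by 14CO2 release (benzethonium hydroxide trap). Activity was normalized to protein.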

[3] = molecular target: T1, Retinoic acid receptor alpha (Homo sapiens, UniProt P10276); experiment: Transcriptional activation of Retinoic acid receptor RAR alpha
T1 sequence (P10276 whole entry): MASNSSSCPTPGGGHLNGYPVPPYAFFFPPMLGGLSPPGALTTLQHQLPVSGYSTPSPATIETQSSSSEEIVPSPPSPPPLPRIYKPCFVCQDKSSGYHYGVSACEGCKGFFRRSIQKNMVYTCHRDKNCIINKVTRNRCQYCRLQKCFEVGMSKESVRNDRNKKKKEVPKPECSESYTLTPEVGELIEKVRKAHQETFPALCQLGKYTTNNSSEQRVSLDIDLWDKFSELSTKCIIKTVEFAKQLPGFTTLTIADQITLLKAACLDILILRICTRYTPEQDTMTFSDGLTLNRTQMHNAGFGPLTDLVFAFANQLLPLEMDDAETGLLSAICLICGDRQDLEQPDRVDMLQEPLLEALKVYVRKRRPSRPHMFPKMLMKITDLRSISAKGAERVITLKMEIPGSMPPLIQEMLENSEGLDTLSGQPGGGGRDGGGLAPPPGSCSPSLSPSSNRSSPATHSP

[4] = molecular target: T2, Retinoic acid receptor RXR-alpha (Homo sapiens, UniProt P19793); experiment: Transcriptional activation of Retinoid X receptor RXR alpha
T2 sequence (P19793 whole entry): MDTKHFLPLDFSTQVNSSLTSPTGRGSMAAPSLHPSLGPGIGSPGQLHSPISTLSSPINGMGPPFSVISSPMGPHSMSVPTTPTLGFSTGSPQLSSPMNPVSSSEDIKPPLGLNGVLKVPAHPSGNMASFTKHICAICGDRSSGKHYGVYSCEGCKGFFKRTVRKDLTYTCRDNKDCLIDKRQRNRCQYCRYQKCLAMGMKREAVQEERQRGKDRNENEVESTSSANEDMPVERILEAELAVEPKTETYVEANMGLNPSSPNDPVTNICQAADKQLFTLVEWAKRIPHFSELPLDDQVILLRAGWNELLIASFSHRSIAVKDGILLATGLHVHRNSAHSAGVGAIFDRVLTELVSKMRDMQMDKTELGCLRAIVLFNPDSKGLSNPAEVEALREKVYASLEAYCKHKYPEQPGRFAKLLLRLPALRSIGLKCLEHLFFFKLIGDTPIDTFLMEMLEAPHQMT

[5] = molecular target: T3, Retinoic acid receptor beta (Homo sapiens, UniProt P10826); experiment: Transcriptional activation of Retinoic acid receptor RAR beta
T3 sequence (P10826 whole entry): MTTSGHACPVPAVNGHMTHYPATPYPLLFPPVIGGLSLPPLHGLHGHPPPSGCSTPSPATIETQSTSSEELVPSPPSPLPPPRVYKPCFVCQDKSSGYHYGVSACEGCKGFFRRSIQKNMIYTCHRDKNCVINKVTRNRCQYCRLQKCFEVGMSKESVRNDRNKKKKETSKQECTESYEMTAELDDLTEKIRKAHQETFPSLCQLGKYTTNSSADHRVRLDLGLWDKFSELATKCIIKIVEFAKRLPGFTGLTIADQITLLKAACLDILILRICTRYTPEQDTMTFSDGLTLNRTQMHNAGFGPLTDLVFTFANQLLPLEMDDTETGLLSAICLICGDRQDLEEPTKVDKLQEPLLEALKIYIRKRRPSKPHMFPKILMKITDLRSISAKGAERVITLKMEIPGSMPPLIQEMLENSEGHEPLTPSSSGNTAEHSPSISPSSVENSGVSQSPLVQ

[6] = molecular target: T4, Retinoic acid receptor gamma (Homo sapiens, UniProt P13631); experiment: Transcriptional activation of Retinoic acid receptor RAR gamma
T4 sequence (P13631 whole entry): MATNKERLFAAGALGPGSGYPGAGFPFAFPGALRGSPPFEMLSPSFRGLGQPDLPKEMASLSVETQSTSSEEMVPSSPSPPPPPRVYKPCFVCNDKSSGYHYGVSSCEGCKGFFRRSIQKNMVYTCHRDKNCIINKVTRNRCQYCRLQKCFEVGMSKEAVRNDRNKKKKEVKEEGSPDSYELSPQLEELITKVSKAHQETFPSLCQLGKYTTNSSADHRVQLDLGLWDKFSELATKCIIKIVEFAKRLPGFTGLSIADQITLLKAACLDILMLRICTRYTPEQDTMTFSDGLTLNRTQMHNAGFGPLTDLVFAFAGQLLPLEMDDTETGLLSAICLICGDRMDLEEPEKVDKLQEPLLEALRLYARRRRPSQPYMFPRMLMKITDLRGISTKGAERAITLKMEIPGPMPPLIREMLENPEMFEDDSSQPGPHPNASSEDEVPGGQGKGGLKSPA

SMILES	EC50 (HL-60) [nM]	EC50 [3] [nM]	EC50 [4] [nM]	EC50 [5] [nM]	EC50 [6] [nM]	IC50 (Mus musculus [1]) [nM]	IC80 (Mus musculus [2]) [nmol]
C/C(=C\c1cc(C(=O)O)cs1)c1cc2c(cc1C)C(C)(C)CCC2(C)C	20	> 10000	201	> 10000	> 10000	63	> 300
C/C(=C\c1ccc(C(=O)O)cc1)c1cc2c(cc1C)C(C)(C)CCC2(C)C	10	–	–	–	–	8	1.2
C/C(=C\c1ccc(C(=O)O)cn1)c1cc2c(cc1C)C(C)(C)CCC2(C)C	–	2690	105	21	374	–	–
C/C(=C\c1csc(C(=O)O)c1)c1cc2c(cc1C)C(C)(C)CCC2(C)C	–	> 10000	112	1080	> 10000	–	–
C/C(=C\c1ccc(C(=O)O)o1)c1cc2c(cc1C)C(C)(C)CCC2(C)C	–	> 10000	592	> 10000	> 10000	–	–

Second part, led by results:

EC50 (HL-60) [nM]	EC50 [3] [nM]	EC50 [4] [nM]	EC50 [5] [nM]	EC50 [6] [nM]	SMILES	IC50 (Mus musculus [1]) [nM]	IC80 (Mus musculus [2]) [nmol]
2	–	–	–	–	CC1=C(/C=C/C(C)=C\C=C\C(C)=C\C(=O)O)C(C)(C)CCC1 [ALITRETINOIN]	58	3.6
–	> 10000	> 10000	> 10000	> 10000	C/C(=C\c1cccc(C(=O)O)c1)c1cc2c(cc1C)C(C)(C)CCC2(C)C	–	–
> 1000	–	> 10000	–	–	C/C(=C\c1ccc(C(=O)O)cc1)c1ccc2c(c1)C(C)(C)CCC2(C)C	0.06	0.08
5	–	–	–	–	CC1=C(/C=C/C(C)=C/C=C/C(C)=C/C(=O)O)C(C)(C)CCC1 [TRETINOIN]	31	1.4
5	> 10000	11	23	37	C/C(=C\c1ccc(C(=O)O)s1)c1cc2c(cc1C)C(C)(C)CCC2(C)C	15	5.4
